≈ marks a conversion by molar mass, not a printed value.
Assays:
Assay type in all cases: functional
Escherichia coli [1] = assay: Antibacterial activity against extended-spectrum beta-lactamase-producing Escherichia coli isolate 12-2
Procedure, shortened: (§1)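 MIC determined in vitro by a standard technique and defined as the lowest compound concentration giving complete inhibition of bacterial growth. The Gram-positive and Gram-negative panels were tested alongside gemifloxacin, levofloxacin and ciprofloxacin reference drugs.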

Escherichia coli [2] = assay: Antibacterial activity against extended-spectrum beta-lactamase-producing Escherichia coli isolate 12-1; procedure, shortened: as §1
Escherichia coli [3] = assay: Antibacterial activity against Escherichia coli isolate 12-5; procedure, shortened: as §1
Escherichia coli [4] = assay: Antibacterial activity against Escherichia coli isolate 12-4; procedure, shortened: as §1
Streptococcus pneumoniae [5] = assay: Antibacterial activity against Streptococcus pneumoniae isolate 12-5; procedure, shortened: as §1
Streptococcus pneumoniae [6] = assay: Antibacterial activity against Streptococcus pneumoniae isolate 12-2; procedure, shortened: as §1
[7] = tested on: Staphylococcus epidermidis; assay: Antibacterial activity against methicillin-resistant Staphylococcus epidermidis isolate 12-35
Procedure, shortened: (§2)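 MIC determined in vitro by standard techniques, defined as the lowest compound concentration giving complete inhibition of bacterial growth. Gemifloxacin, levofloxacin and ciprofloxacin were tested alongside as reference drugs.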

[8] = tested on: Staphylococcus epidermidis; assay: Antibacterial activity against methicillin-resistant Staphylococcus epidermidis isolate 12-33; procedure, shortened: as §2
[9] = tested on: Staphylococcus epidermidis; assay: Antibacterial activity against methicillin-resistant Staphylococcus epidermidis isolate 12-5; procedure, shortened: as §2
[10] = tested on: Staphylococcus epidermidis; assay: Antibacterial activity against methicillin-sensitive Staphylococcus epidermidis isolate 12-3; procedure, shortened: as §1
[11] = tested on: Staphylococcus epidermidis; assay: Antibacterial activity against methicillin-sensitive Staphylococcus epidermidis isolate 12-2; procedure, shortened: as §1
[12] = tested on: Staphylococcus epidermidis; assay: Antibacterial activity against methicillin-sensitive Staphylococcus epidermidis isolate 12-1; procedure, shortened: as §1
Staphylococcus aureus [13] = assay: Antibacterial activity against methicillin-resistant Staphylococcus aureus isolate 12-15; procedure, shortened: as §2
Staphylococcus aureus [14] = assay: Antibacterial activity against methicillin-resistant Staphylococcus aureus isolate 12-13; procedure, shortened: as §2
Staphylococcus aureus [15] = assay: Antibacterial activity against methicillin-resistant Staphylococcus aureus isolate 12-3; procedure, shortened: as §2
Staphylococcus aureus [16] = assay: Antibacterial activity against methicillin-sensitive Staphylococcus aureus isolate 12-10; procedure, shortened: as §1
Staphylococcus aureus [17] = assay: Antibacterial activity against methicillin-sensitive Staphylococcus aureus isolate 12-7; procedure, shortened: as §1
Staphylococcus aureus [18] = assay: Antibacterial activity against methicillin-sensitive Staphylococcus aureus isolate 12-6; procedure, shortened: as §1
Staphylococcus aureus [19] = assay: Antibacterial activity against Staphylococcus aureus […]; procedure, shortened: as §1
Pseudomonas aeruginosa [20] = assay: Antibacterial activity against Pseudomonas aeruginosa isolate 12-2; procedure, shortened: as §1
Klebsiella pneumoniae [21] = assay: Antibacterial activity against extended-spectrum beta-lactamase-producing Klebsiella pneumoniae isolate 12-4; procedure, shortened: as §1
Klebsiella pneumoniae [22] = assay: Antibacterial activity against extended-spectrum beta-lactamase-producing Klebsiella pneumoniae isolate 12-2; procedure, shortened: as §1
Klebsiella pneumoniae [23] = assay: Antibacterial activity against Klebsiella pneumoniae isolate 12-4; procedure, shortened: as §1
Klebsiella pneumoniae [24] = assay: Antibacterial activity against Klebsiella pneumoniae isolate 12-2; procedure, shortened: as §1
Klebsiella pneumoniae [25] = assay: Antibacterial activity against Klebsiella pneumoniae isolate 12-1; procedure, shortened: as §1
Escherichia coli [26] = assay: Antibacterial activity against extended-spectrum beta-lactamase-producing Escherichia coli isolate 12-4; procedure, shortened: as §1
Escherichia coli [27] = assay: Antibacterial activity against Escherichia coli isolate 12-1; procedure, shortened: as §1
Escherichia coli [28] = assay: Antibacterial activity against Escherichia coli ATCC 25922; procedure, shortened: as §1
Pseudomonas aeruginosa [29] = assay: Antibacterial activity against Pseudomonas aeruginosa isolate 12-1; procedure, shortened: as §1
Pseudomonas aeruginosa [30] = assay: Antibacterial activity against Pseudomonas aeruginosa ATCC 27853; procedure, shortened: as §1
Klebsiella pneumoniae [31] = assay: Antibacterial activity against extended-spectrum beta-lactamase-producing Klebsiella pneumoniae isolate 12-1; procedure, shortened: as §1

Row | Compound | MIC (Escherichia coli [1]) | MIC (Escherichia coli [2]) | MIC (Escherichia coli [3]) | MIC (Escherichia coli [4]) | MIC (Streptococcus pneumoniae [5]) | MIC [7] | MIC [8] | MIC [9] | MIC [10] | MIC [11] | MIC [12] | MIC (Staphylococcus aureus [16]) | MIC (Staphylococcus aureus [17]) | MIC (Staphylococcus aureus [19]) | MIC (Pseudomonas aeruginosa [20]) | MIC (Klebsiella pneumoniae [21]) | MIC (Klebsiella pneumoniae [22]) | MIC (Klebsiella pneumoniae [23]) | MIC (Klebsiella pneumoniae [24]) | MIC (Klebsiella pneumoniae [25]) | also measured
1 | C[C@H]1COc2c(N3CCN(C)CC3)c(F)cc3c(=O)c(C(=O)O)cn1c23.C[C@H]1COc2c(N3CCN(C)CC3)c(F)cc3c(=O)c(C(=O)O)cn1c23.O [LEVOFLOXACIN] | 16 µg/mL | 16 µg/mL | 8 µg/mL | 8 µg/mL | 0.125 µg/mL | 0.125 µg/mL | 8 µg/mL | 0.125 µg/mL | 0.25 µg/mL | 0.25 µg/mL | 0.25 µg/mL | 0.06 µg/mL | 32 µg/mL | 0.125 µg/mL | 16 µg/mL | 4 µg/mL | 8 µg/mL | 0.25 µg/mL | 0.06 µg/mL | 0.06 µg/mL | MIC (Streptococcus pneumoniae [6]): 0.125 µg/mL; MIC (Staphylococcus aureus [13]): 0.125 µg/mL; MIC (Staphylococcus aureus [14]): 0.125 µg/mL; MIC (Staphylococcus aureus [15]): 0.125 µg/mL; MIC (Staphylococcus aureus [18]): 0.125 µg/mL
2 | CCO/N=C1\CN(c2c(F)cc3c(=O)c(C(=O)O)cn(C4CC4)c3c2F)CCC1NC (configuration not stated) | > 128 µg/mL | > 128 µg/mL | > 128 µg/mL | > 128 µg/mL | 1 µg/mL (≈ 2.3 µM) | 1 µg/mL (≈ 2.3 µM) | 1 µg/mL (≈ 2.3 µM) | 1 µg/mL (≈ 2.3 µM) | 0.5 µg/mL (≈ 1.15 µM) | 1 µg/mL (≈ 2.3 µM) | 0.5 µg/mL (≈ 1.15 µM) | 0.125 µg/mL (≈ 0.288 µM) | 128 µg/mL (≈ 295 µM) | 0.5 µg/mL (≈ 1.15 µM) | 16 µg/mL (≈ 36.8 µM) | > 128 µg/mL | 16 µg/mL (≈ 36.8 µM) | 1 µg/mL (≈ 2.3 µM) | 1 µg/mL (≈ 2.3 µM) | 2 µg/mL (≈ 4.6 µM) | MIC (Escherichia coli [26]): 16 µg/mL (≈ 36.8 µM); MIC (Escherichia coli [27]): 8 µg/mL (≈ 18.4 µM); MIC (Escherichia coli [28]): 16 µg/mL (≈ 36.8 µM); MIC (Streptococcus pneumoniae [6]): 0.5 µg/mL (≈ 1.15 µM); MIC (Staphylococcus aureus [13]): 0.5 µg/mL (≈ 1.15 µM); MIC (Staphylococcus aureus [14]): 0.5 µg/mL (≈ 1.15 µM); MIC (Staphylococcus aureus [15]): 0.5 µg/mL (≈ 1.15 µM); MIC (Staphylococcus aureus [18]): 0.5 µg/mL (≈ 1.15 µM); MIC (Pseudomonas aeruginosa [29]): 16 µg/mL (≈ 36.8 µM); MIC (Pseudomonas aeruginosa [30]): 16 µg/mL (≈ 36.8 µM); MIC (Klebsiella pneumoniae [31]): 16 µg/mL (≈ 36.8 µM)
3 | O=C(O)c1cn(C2CC2)c2cc(N3CCNCC3)c(F)cc2c1=O [CIPROFLOXACIN] | – | – | – | – | – | 0.015 µg/mL (≈ 0.0453 µM) | 0.015 µg/mL (≈ 0.0453 µM) | 0.015 µg/mL (≈ 0.0453 µM) | 0.06 µg/mL (≈ 0.181 µM) | 0.5 µg/mL (≈ 1.51 µM) | 0.06 µg/mL (≈ 0.181 µM) | 0.25 µg/mL (≈ 0.754 µM) | 64 µg/mL (≈ 193 µM) | 0.25 µg/mL (≈ 0.754 µM) | 16 µg/mL (≈ 48.3 µM) | 4 µg/mL (≈ 12.1 µM) | 4 µg/mL (≈ 12.1 µM) | 0.125 µg/mL (≈ 0.377 µM) | 0.125 µg/mL (≈ 0.377 µM) | 0.03 µg/mL (≈ 0.0905 µM) | MIC (Klebsiella pneumoniae [31]): 2 µg/mL (≈ 6.04 µM)

Source: ChEMBL document CHEMBL2331542, “Synthesis and in vitro antibacterial activity of quinolone/naphthyridone derivatives containing 3-alkoxyimino-4-(methyl)aminopiperidine scaffolds” (2013)
